Measurements reported in PubChem BioAssay AID434971 (Sanford-Burnham Center for Chemical Genomics, 2010).
Hit rate of the full screen: of about 11,000 compounds, about 510 (4.6%) were called active. The full list was thinned out, with actives kept by preference. Values without a mark were called inactive.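 The calls were made as follows: active = inhibition of at least 40% at 10 µM in either of the two replicates; inactive = the rest.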

tested on: intestinal alkaline phosphatase [Mus musculus]; assay: mouse intestinal phosphatase enzyme inhibition – biochemical, luminescence, single concentration, confirmation (AID 434971); details: purified mouse IAP, CDP-Star luminescence, 30 min; at 10 µM; stronger effect = higher value;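 also: plate controls were DMSO wells with enzyme for no effect and buffer wells lacking enzyme for full effect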
Summary of the method: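 assay system = mouse IAP enzyme | measured by = luminescence from CDP-Star dephosphorylation | reagent = CDP-Star as the luminogenic phosphatase substrate | incubation = 30 min enzyme-substrate-compound incubation at room temperature | dosing = compound in DMSO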

Structure (SMILES) | inhibition
Cc1cc(C)cc(NC(=S)NC2CC3CCCC(C2)N3Cc2cccs2)c1 (centres undefined) | -150%
O=C1NC(=O)N(Cc2ccco2)C(=O)/C1=C\c1ccc(-c2ccc(F)cc2)o1 | 83.5% (active)
COc1ccc(N2C(=O)/C(=C/c3ccco3)C(=O)NC2=S)cc1 | 43.2% (active)
O=C1NC(=O)N(Cc2ccco2)C(=O)/C1=C\c1cccn1CCOc1ccccc1 | 50.6% (active)
